Laboratory results as given in ChEMBL document CHEMBL4402517, “Rational modification of Mannich base-type derivatives as novel antichagasic compounds: Synthesis, in vitro and in vivo evaluation” (Bioorg Med Chem, 2019).
pIC50: −log10 of the molar value. The source made the active and inactive calls. The calls are words filed in the database; no cut-off is given here.

Key:
[1] = (§1) Toxicity in BALB/c mouse infected with Trypanosoma cruzi MHOM/Pe/2011/Arequipa;DTU 5 bloodstream trypomastigotes assessed as decrease in serum alkaline phosphatase level in chronic phase at 20 mg/kg/day, po administered for 5 consecutive days starting from day 70 post infection measured on day 100 post infection relative to control; type: organism-based; set-up: scale not given: the % may be the effect or the level left; conditions: in vivo
Summary of the method: (§2)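 Female BALB/c mice (10–12 weeks, 14–20 g; groups of three) were infected i.p. with 5 × 10^5 Arequipa bloodstream trypomastigotes. Dosing was oral at 20 mg/kg/day for 5 days, from day 8 pi (acute) or day 70 pi (chronic), as a 2 mg/ml suspension in 5% DMSO/0.5% HPMC; controls received vehicle. Cyclophosphamide 200 mg/kg i.p. was given at day 80 pi. Serum was collected 2 days post-treatment and at necropsy by cardiac puncture and compared with infected untreated controls.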

Trypanosoma cruzi [2] = test: Antitrypanosomal activity against Trypanosoma cruzi MHOM/Pe/2011/Arequipa;DTU 5 bloodstream trypomastigote infected in BALB/c mouse assessed as parasitemia reactivation in acute phase at 20 mg/kg/day, po administered for 5 consecutive days starting from day 8 post infection followed by cyclophosphamide induced immunosuppression on day 80 post infection by Neubauer chamber relative to control; type: functional
Summary of the method: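 Female BALB/c mice (three per group) were infected i.p. with 5 × 10^5 Arequipa bloodstream trypomastigotes and treated orally at 20 mg/kg/day for 5 days (vehicle 5% DMSO/0.5% HPMC). Once parasitemia was undetectable (day 80 pi), cyclophosphamide 200 mg/kg was given i.p. Bloodstream parasites were then counted to give % reactivation versus untreated controls.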

Trypanosoma cruzi [3] = test: Trypanocidal activity against Trypanosoma cruzi trypomastigote form infected in African green monkey Vero cells assessed as ratio of infected cells at 50 uM measured after 72 hrs by Giemsa staining based assay relative to control; type: functional
Summary of the method: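 Vero cells (1 × 10^4/well, on coverslips) were infected with trypomastigotes at MOI 10:1 for 24 h and washed three times with PBS. They were treated at 3.1, 6.25, 12.5, 25 and 50 µM for 72 h at 37 °C in 5% CO2. Infected cells were counted after Giemsa staining. Triplicates, two separate determinations.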

Trypanosoma cruzi [4] = test: Antitrypanosomal activity against Trypanosoma cruzi MHOM/Pe/2011/Arequipa;DTU 5 bloodstream trypomastigote infected in BALB/c mouse assessed as parasite-free muscle in chronic phase at 20 mg/kg/day, po administered for 5 consecutive days starting from day 70 post infection followed by cyclophosphamide induced immunosuppression on day 80 post infection measured after day 100 post infection by PCR method relative to control; type: functional
Summary of the method: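 Female BALB/c mice (10–12 weeks, three per group) were infected i.p. with 5 × 10^5 Arequipa bloodstream trypomastigotes. Dosing was oral, 20 mg/kg/day for 5 days, as a suspension in 5% DMSO/0.5% HPMC. Cyclophosphamide 200 mg/kg i.p. was given at day 80 pi. At necropsy (day 100) tissues were tested by PCR on the splice leader region (primers TC/TC1, 300 bp). Scored as x/3 mice positive.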

[5] = (§3) Toxicity in BALB/c mouse infected with Trypanosoma cruzi MHOM/Pe/2011/Arequipa;DTU 5 bloodstream trypomastigote assessed as increase in serum alanine aminotransferase level in acute phase at 20 mg/kg/day, po administered for 5 consecutive days starting from day 8 post infection and measured at day 14 post infection by biochemical analysis relative to control; type: organism-based; conditions: in vivo; summary of the method: as §2
[6] = Toxicity in BALB/c mouse infected with Trypanosoma cruzi MHOM/Pe/2011/Arequipa;DTU 5 bloodstream trypomastigote assessed as decrease in serum urea level in chronic phase at 20 mg/kg/day, po administered for 5 consecutive days starting from day 70 post infection and measured at day 76 post infection relative to control; type: organism-based; set-up: scale not given: the % may be the effect or the level left; conditions: in vivo; summary of the method: as §2
[7] = as §1, with “trypomastigote” for “trypomastigotes”, “change” for “decrease”, “aspartate aminotransferase” for “alkaline phosphatase”; type: organism-based; conditions: in vivo; summary of the method: as §2
Trypanosoma cruzi [8] = test: Antitrypanosomal activity against Trypanosoma cruzi MHOM/Pe/2011/Arequipa;DTU 5 epimastigote assessed as change in RNA level at IC50 measured after 72 hrs by acridine orange staining based flow cytometry relative to control; type: functional
Summary of the method: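 They were stained with rhodamine 123 or acridine orange and analysed by flow cytometry. Index of variation = (TM−CM)/CM, from median fluorescence of treated (TM) and untreated (CM) parasites.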

Trypanosoma cruzi [9] = test: Antitrypanosomal activity against Trypanosoma cruzi MHOM/Pe/2011/Arequipa;DTU 5 epimastigote assessed as effect on D-lactate excretion at IC50 after 72 hrs by H NMR method relative to control; type: functional, organism-based
Summary of the method: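 Cells were spun at 800 × g for 10 min and culture supernatants analysed by 1H NMR. Catabolite peaks were expressed as % variation versus untreated parasites.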

[10] = Genotoxicity in Salmonella typhimurium TA1535 harboring pSK1002 assessed as survival at 0.031 mg/ml in presence of Sprague-Dawley rat liver S9 fraction metabolic activation by SOS/umu assay relative to control; type: toxicity, subcellular; conditions: salmonella enterica subsp. enterica serovar typhimurium, read-out: Survival
Summary of the method: (§4)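 Survival of S. typhimurium TA1535/pSK1002 exposed to a range of compound concentrations with or without S9 mix in 96-well format. Survival percentage measured as the cytotoxicity arm of the SOS/umu test. Concentrations with survival ≥80% are counted as non-cytotoxic.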

[11] = Genotoxicity in Salmonella typhimurium TA1535 harboring pSK1002 assessed as survival at 0.002 mg/ml in presence of Sprague-Dawley rat liver S9 fraction metabolic activation by SOS/umu assay relative to control; type: toxicity, subcellular; conditions: salmonella enterica subsp. enterica serovar typhimurium, read-out: Survival; summary of the method: as §4
[12] = Genotoxicity in Salmonella typhimurium TA1535 harboring pSK1002 assessed as umu gene induction at 0.063 mg/ml in absence of Sprague-Dawley rat liver S9 fraction metabolic activation by SOS/umu assay relative to control; type: toxicity; conditions: salmonella enterica subsp. enterica serovar typhimurium, read-out: FC
Summary of the method: (§5)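 umu induction in S. typhimurium TA1535/pSK1002, with or without S9 mix, in 96-well format. β-galactosidase read colorimetrically with ONPG substrate. Output given as relative units and induction factor (IF). The run is valid if positive controls reach IF ≥2. A compound counts as genotoxic at IF ≥2 at a concentration giving ≥80% bacterial survival.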

[13] = Genotoxicity in Salmonella typhimurium TA1535 harboring pSK1002 assessed as umu gene induction at 0.004 mg/ml in absence of Sprague-Dawley rat liver S9 fraction metabolic activation by SOS/umu assay relative to control; type: toxicity; conditions: salmonella enterica subsp. enterica serovar typhimurium, read-out: FC; summary of the method: as §5
[14] = Genotoxicity in Salmonella typhimurium TA1535 harboring pSK1002 assessed as umu gene induction at 0.5 mg/ml in presence of Sprague-Dawley rat liver S9 fraction metabolic activation by SOS/umu assay relative to control; type: toxicity, subcellular; conditions: salmonella enterica subsp. enterica serovar typhimurium, read-out: FC; summary of the method: as §5
[15] = Genotoxicity in Salmonella typhimurium TA1535 harboring pSK1002 assessed as umu gene induction at 0.031 mg/ml in presence of Sprague-Dawley rat liver S9 fraction metabolic activation by SOS/umu assay relative to control; type: toxicity, subcellular; conditions: salmonella enterica subsp. enterica serovar typhimurium, read-out: FC; summary of the method: as §5
[16] = as §3, with “as decrease” for “as increase”, “serum alkaline phosphatase” for “serum alanine aminotransferase”, “measured on” for “measured at”, “day 100” for “day 14”; type: organism-based; set-up: scale not given: the % may be the effect or the level left; conditions: in vivo; summary of the method: as §2
[17] = Inhibition of Trypanosoma cruzi MHOM/Pe/2011/Arequipa;DTU 5 epimastigote Fe-SOD
Summary of the method: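 Fe-SOD excreted by exponentially growing T. cruzi Arequipa epimastigotes cultured in supplemented MTL at 28 °C. Protein quantified by Bradford. SOD activity measured by the Beyer–Fridovich method. IC50 from inhibition curves by nonlinear regression. Mean of three independent determinations ± standard deviation.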

| SMILES | Activity [1] | Activity (Trypanosoma cruzi [2]) [%] | Ratio (Trypanosoma cruzi [3]) [%] | Activity (Trypanosoma cruzi [4]) [%] | Activity [5] [%] | Activity [6] | Activity [7] [%] | Activity (Trypanosoma cruzi [8]) [%] | Activity (Trypanosoma cruzi [9]) | viability at 0.031 mg/ml [10] [%] | viability at 0.002 mg/ml [11] [%] | fold induction at 0.063 mg/ml [12] | fold induction at 0.004 mg/ml [13] | fold induction at 0.5 mg/ml [14] | fold induction at 0.031 mg/ml [15] | Activity [16] | pIC50 [17] |
| --- | --- | --- | --- | --- | --- | --- | --- | --- | --- | --- | --- | --- | --- | --- | --- | --- | --- |
| O=C(Cn1ccnc1[N+](=O)[O-])NCc1ccccc1 [BENZNIDAZOLE] | <= 10% | 65 | 18 | 38 | > 40 | <= 20% | > 10 | -4.7 | Active |  |  |  |  |  |  |  |  |
| O=C(CCN1CCN(c2ccc(Cl)cc2)CC1)c1ccc(O)cc1 |  | 25 |  | 63 | > 40 | <= 30% |  | -5.1 | Active | 102 | 111 | 0.71 | 0.68 | 0.46 | 0.83 | <= 10% | 5.41 |
| O=C(CCN1CCN(c2ccc(C(F)(F)F)cc2)CC1)c1ccc(O)cc1 | <= 30% | 85 | 7 | 50 | > 40 |  | > 10 | -4.2 | Active | 107 | 108 | 0.67 | 0.69 | 0.74 | 0.87 | <= 30% | 5.37 |
